From PubChem BioAssay
Activity calls are given as the source filed them.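 How the source made its calls, unless noted: active means inhibition at or above 50% relative to wild type and mutant plate controls; inactive means inhibition below 50%.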

Legend:
[1] = inhibitors of TNFa-induced NFkB p65 translocation, primary screen, imaging, HUVEC, MLSMR starter and 10KST1 sets (AID 438;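 active means inhibition above 20% together with a positive visual image hit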;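 further: compound added about 3h40 before a 20 min TNFalpha stimulation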;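 on inhibition: signal is the nuclear over cytoplasmic p65 intensity ratio per well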); details: HUVEC TNFa-induced p65 nuclear translocation; cell count: measured here: nuclei count (cytotoxicity indicator), at 2.08 µM unless noted; inhibition: at 2 µM, stronger effect = higher value unless noted
[2] = inhibitors of E-selectin induction by TNFa, primary screen, imaging, HUVEC, immunofluorescence, MLSMR starter and 10KST1 sets (AID 487;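 active means visually confirmed hit in the image check and inhibition above 20%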;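 on inhibition: signal is fraction of cell area covered by stained E-selectin grains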;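 on nuclei count: 100% = median nuclei count of all wells on the same plate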); details: HUVEC TNFalpha-induced E-selectin immunofluorescence imaging, at 2 µM; inhibition: stronger effect = higher value; nuclei count: measured here: cell number, toxicity
[3] = DUSP6 inhibitors restoring Erk phosphorylation by chemical complementation, primary imaging in DUSP6-transfected HeLa (AID 609;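 active means compounds giving at least 50% inhibition in the cell-based MKP-3 phosphatase rescue imaging test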;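 on inhibition: phospho-Erk level distribution per well compared with pooled transfected vehicle control wells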); details: HeLa MKP-3 transfected, phospho-Erk imaging KS statistic, at 10 µM
[4] = molecular target: Dual specificity protein phosphatase 6 (Homo sapiens) (UniProt Q16828); assay: as above; details: HeLa MKP-3 transfected, phospho-Erk imaging KS statistic, at 10 µM, stronger effect = higher value
Sequence of Dual specificity protein phosphatase 6 (Homo sapiens) (Q16828 whole entry, looked up): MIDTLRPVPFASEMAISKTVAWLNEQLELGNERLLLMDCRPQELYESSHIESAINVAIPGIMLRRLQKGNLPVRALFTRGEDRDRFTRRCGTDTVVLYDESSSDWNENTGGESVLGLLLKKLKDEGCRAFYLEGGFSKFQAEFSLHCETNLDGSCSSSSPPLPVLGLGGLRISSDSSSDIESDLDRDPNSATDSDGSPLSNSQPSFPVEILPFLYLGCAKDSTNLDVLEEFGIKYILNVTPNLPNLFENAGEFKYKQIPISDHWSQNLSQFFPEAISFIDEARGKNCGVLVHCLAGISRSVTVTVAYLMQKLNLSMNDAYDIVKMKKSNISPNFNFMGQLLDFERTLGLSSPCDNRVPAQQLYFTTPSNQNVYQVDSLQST

[5] = molecular target: Voltage-gated potassium channel subunit beta-2 (Rattus norvegicus) (UniProt P62483); assay: KvBeta enzyme negative modulators, primary screen, biochemical, NADPH fluorescence (AID 622;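 active means fluorescence slope higher than the sample average by over 3 SD, cut at about -0.22 in these data, passing the limit was not always enough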;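 further: slope of raw intensity against log time taken from 70 to 1610 s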); details: recombinant KvBeta, 4-cyanobenzaldehyde reduction, at 10 µM, stronger effect = higher value
Sequence of Voltage-gated potassium channel subunit beta-2 (Rattus norvegicus) (P62483 whole entry, looked up): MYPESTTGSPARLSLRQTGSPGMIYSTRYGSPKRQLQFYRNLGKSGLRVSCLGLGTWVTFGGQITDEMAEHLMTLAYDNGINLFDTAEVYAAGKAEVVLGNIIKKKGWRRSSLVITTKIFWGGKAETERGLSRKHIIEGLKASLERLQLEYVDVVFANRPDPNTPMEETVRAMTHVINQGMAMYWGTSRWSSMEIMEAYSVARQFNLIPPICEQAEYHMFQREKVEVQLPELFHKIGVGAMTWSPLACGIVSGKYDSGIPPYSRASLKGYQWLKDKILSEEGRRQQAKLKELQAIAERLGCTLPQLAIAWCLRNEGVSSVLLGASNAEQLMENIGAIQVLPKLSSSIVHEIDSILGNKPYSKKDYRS

[6] = molecular target: Voltage-gated potassium channel subunit beta-2 (Rattus norvegicus) (UniProt P62483); assay: KvBeta positive modulators, primary screen, biochemical, NADPH fluorescence (AID 623;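 active means NADPH fluorescence slope more negative than the mean of all samples by about 3 SD, 99.7% confidence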;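 further: fluorescence intensity change per second fitted from 20 to 320 s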); details: Recombinant KvBeta, NADPH fluorescence decrease slope, 10 min; at 10 µM; stronger effect = lower value
[7] = molecular target: Alpha-2C adrenergic receptor (Homo sapiens) (UniProt P18825); assay: modulators of alpha2C/GIRK thallium flux, primary screen, cell-based, HEK293 alpha2C/GIRK1/2 (AID 624;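 active means fluorescence slope after compound addition differing from the mean of all screened samples at 99.7% confidence, in either direction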;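 further: slope of fluorescence ratio to pre-addition baseline per second over 15 to 24 s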); details: thallium flux BTC fluorescence, at 10 µM, actives lie on both sides
Sequence of Alpha-2C adrenergic receptor (Homo sapiens) (P18825 whole entry, looked up): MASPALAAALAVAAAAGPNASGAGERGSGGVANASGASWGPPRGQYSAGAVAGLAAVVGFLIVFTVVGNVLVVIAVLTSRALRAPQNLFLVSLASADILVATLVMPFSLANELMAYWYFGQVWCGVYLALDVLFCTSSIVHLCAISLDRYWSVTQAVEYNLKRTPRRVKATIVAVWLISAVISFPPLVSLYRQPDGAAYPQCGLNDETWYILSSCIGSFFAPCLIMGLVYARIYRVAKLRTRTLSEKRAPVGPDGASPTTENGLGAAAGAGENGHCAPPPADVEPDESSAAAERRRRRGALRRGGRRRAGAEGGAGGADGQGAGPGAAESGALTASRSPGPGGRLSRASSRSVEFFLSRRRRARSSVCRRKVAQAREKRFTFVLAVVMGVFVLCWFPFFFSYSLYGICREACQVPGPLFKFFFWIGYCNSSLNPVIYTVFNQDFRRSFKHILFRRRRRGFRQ

[8] = inhibitors of larval lipid processing in zebrafish, primary screen, whole organism, PED6 fluorescence, gall bladder and intestine (AID 686;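 active means a full or partial loss of lipid-probe fluorescence in the fish gall bladder, intestine or both, judged by eye; inactive means no fluorescence loss, or compound toxic to the fish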;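 further: larvae 5 to 7 days old with five fish per well; signal comes from phospholipase A2 cleavage of quenched PED6 carried via bile; overnight exposure to compound and PED6 before scoring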); details: Zebrafish larvae PED6 lipid processing, fluorescence scoring
How it was run: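 Also added: quenched phospholipase substrate PED6, 100 nM final, ingested by larvae; System: zebrafish larvae, 5-7 d; Quantity: 5 larvae per well; Compound: 20 µM single dose; Schedule: overnight compound and PED6 incubation; Read-out: visual per-well fluorescence inhibition score; Measured by: By-eye fluorescence microscopy; Medium: E3.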

[9] = inhibitors of Chlamydomonas gravitaxis, primary screen, whole organism, Chlamydomonas reinhardtii, WT vs cilia-less mutant, absorbance, 96-well (AID 463189); details: OD600 absorbance, 2 days, at 10 µM, stronger effect = higher value;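 further: 0% = wild type cc124 cells in DMSO and 100% = ciliumless bld1 mutant cells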
[10] = molecular target: Muscarinic acetylcholine receptor M4 (Homo sapiens) (UniProt P08173); assay: compounds altering M4/GIRK thallium flux, either direction, primary screen, M4 allosteric agonist project, cell-based, HEK293 M4/GIRK, BTC-AM (AID 625;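 active means fluorescence slope after compound addition differing from the mean of all tested samples at 99.7% confidence, mostly higher but some lower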;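 further: thallium influx through GIRK channels coupled to M4 in HEK293 cells with BTC-AM dye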); details: at 10 µM, actives lie on both sides
Sequence of Muscarinic acetylcholine receptor M4 (Homo sapiens) (P08173 whole entry, looked up): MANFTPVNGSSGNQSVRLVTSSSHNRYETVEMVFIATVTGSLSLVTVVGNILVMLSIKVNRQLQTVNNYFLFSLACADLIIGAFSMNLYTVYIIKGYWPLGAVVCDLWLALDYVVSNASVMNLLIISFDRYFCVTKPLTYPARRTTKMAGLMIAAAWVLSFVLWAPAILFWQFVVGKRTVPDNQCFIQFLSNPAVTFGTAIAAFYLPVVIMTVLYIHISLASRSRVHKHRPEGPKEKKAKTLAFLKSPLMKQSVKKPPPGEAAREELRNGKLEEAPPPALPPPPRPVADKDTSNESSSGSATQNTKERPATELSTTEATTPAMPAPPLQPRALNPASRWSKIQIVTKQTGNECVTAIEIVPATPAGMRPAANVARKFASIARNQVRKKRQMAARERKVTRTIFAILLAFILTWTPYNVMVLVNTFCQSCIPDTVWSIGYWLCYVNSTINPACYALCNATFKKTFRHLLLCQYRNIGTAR
How it was run: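 assay system = HEK293 cells with M4 receptor and GIRK channels | medium = pH 7.3 thallium assay buffer | doses = 10 µM final, single point | timing = cells overnight at 37 °C, BTC-AM loading 1 h, reads 2 min total | signal = BTC-AM fluorescence, 1 Hz kinetic reads | read-out = post-addition slope, 15–24 s, of baseline-normalized fluorescence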

[11] = measured here: cell density z-score
[12] = measured here: nuclear c-Myc green intensity z-score
[13] = measured here: nuclear pErk red intensity z-score, stronger effect = higher value

SMILES | cell count [1] | inhibition [1] | inhibition [2] | nuclei count [2] | z-score [3, 11] | z-score [3, 12] | z-score [3, 13] | inhibition [4] | fluorescence slope [5] | NADPH fluorescence slope [6] | slope [7] | outcome [8] | inhibition [9] | fluorescence slope [10]
CCN(CC)CCCNC(=O)c1c(O)c2ccccc2n(Cc2ccccc2)c1=O | 520 | -4.8% (inactive) | -10.6% (inactive) | 98.5% | 3.05 | 0.407 | -1.44 | 15.8% (inactive) | -0.425 (inactive) | -6.7e-06 (inactive) | 0.00401 (inactive) | inactive | -10.8% (inactive) | –
CCOc1ccc(Cc2c(O)[nH]c(=O)[nH]c2=O)cc1 | 618 | -8.4% (inactive) | -94.6% (inactive) | 180% | -2.58 | 1.33 | 1.61 | 3.56% (inactive) | -0.34 (inactive) | -3.4e-06 (inactive) | 0.00464 (inactive) | inactive | 18.5% (inactive) | –
CN1CCc2nc3sc(C#N)c(N)c3c(-c3cccs3)c2C1 | 596 | -16.8% (inactive) | -65% (inactive) | 165% | 0.586 | -0.275 | 0.463 | 6.51% (inactive) | -0.362 (inactive) | -6e-05 (inactive) | 0.00412 (inactive) | inactive | -2.74% (inactive) | –
CCN(CC)CCCC(C)N=C(c1ccccc1)c1c(O)n(C)c(=O)n(C)c1=O (configuration not stated) | 617 | -1.4% (inactive) | -14.1% (inactive) | 134% | 0.00172 | -0.468 | 1.57 | -1.12% (inactive) | -0.507 (inactive) | -7.1e-05 (inactive) | 0.00446 (inactive) | inactive | 8.34% (inactive) | –
OC(Cc1ccccc1)(c1ccccc1)C1CN2CCC1CC2 (configuration not stated) | 556 | -8.4% (inactive) | -124% (inactive) | 130% | 0.0962 | 1.34 | 0.286 | 1.98% (inactive) | -0.512 (inactive) | -2.1e-05 (inactive) | 0.00546 (inactive) | inactive | 0.812% (inactive) | –
CCOC(=O)[C@@]1(C#N)[C@@H]2C=CC(C(N)=O)=CN2[C@@H](C(N)=O)[C@@H]1c1cccc(Cl)c1 | 359 | -11.1% (inactive) | -137% (inactive) | 133% | 1.68 | -1.47 | -0.2 | 11.4% (inactive) | -0.368 (inactive) | -1e-05 (inactive) | 0.00498 (inactive) | inactive | 24.1% (inactive) | –
C=CCC1(CN2CCCCCC2=O)C(=O)NC(=O)NC1=O | 656 | 4% (inactive) | -118% (inactive) | 148% | -0.0973 | 0.0168 | -1.06 | 11.3% (inactive) | -0.517 (inactive) | -6.8e-05 (inactive) | 0.00505 (inactive) | inactive | -7.71% (inactive) | –
CC(=C1C(=O)c2ccccc2C1=O)N1CCN(CCN=Cc2c(O)n(C)c(=O)n(C)c2=O)CC1 | 584 | -2.8% (inactive) | -90.4% (inactive) | 138% | -0.147 | 0.321 | 0.747 | 1.98% (inactive) | -0.482 (inactive) | -2e-05 (inactive) | 0.00537 (inactive) | inactive | 18.5% (inactive) | –
CC1CCC(C(C)C)C(OP(N)(=O)c2ccccc2)C1 (configuration not stated) | 413 | -4.7% (inactive) | -225% (inactive) | 189% | 1.77 | -0.238 | 0.0184 | 36.1% (inactive) | -0.406 (inactive) | -7.4e-05 (inactive) | 0.00486 (inactive) | inactive | 1.67% (inactive) | –
CCC(=NCCN1CCCCC1)c1c(O)n(C)c(=O)n(C)c1=O | 605 | 0.7% (inactive) | -61.5% (inactive) | 154% | 0.767 | -1.21 | 0.171 | 7.83% (inactive) | -0.517 (inactive) | -3.9e-05 (inactive) | 0.00466 (inactive) | inactive | 18% (inactive) | –
COCCOC(=O)c1c(N)n(Cc2ccco2)c2nc3ccccc3nc12 | 431 | -13% (inactive) | -107% (inactive) | 162% | 0.196 | -0.0973 | 1.79 | 0.671% (inactive) | -0.0308 (inactive) | -7.2e-06 (inactive) | 0.00535 (inactive) | inactive | 15% (inactive) | –
COc1ccc(Cn2c(O)c(C=NCCCn3ccnc3)c(=O)[nH]c2=O)cc1 | 466 | -0.7% (inactive) | 54% (inactive) | 81.9% | -1.17 | 0.328 | 0.929 | 4.25% (inactive) | -0.443 (inactive) | -1.5e-05 (inactive) | 0.00461 (inactive) | inactive | -4.22% (inactive) | –
CN1CCc2nc(SCC(=O)OC(C)(C)C)c(C#N)cc2C1 | 606 | -21.6% (inactive) | -56.3% (inactive) | 178% | -1.57 | -0.211 | 0.501 | 16% (inactive) | -0.316 (inactive) | -4.7e-05 (inactive) | 0.00437 (inactive) | inactive | 102% (active) | –
CCN(CC)CCN=C(C)c1c(O)n(-c2ccccc2OC)c(=O)[nH]c1=O | 564 | 0.8% (inactive) | -34% (inactive) | 88.8% | -0.563 | -1.02 | 1.36 | -2.91% (inactive) | -0.555 (inactive) | -2.8e-05 (inactive) | 0.0051 (inactive) | inactive | -0.4% (inactive) | –
O=C(c1ccco1)C12CN3CN(CN(C3)C1)C2 | 403 | -7% (inactive) | -98.3% (inactive) | 165% | -0.216 | 0.212 | 0.209 | 17.4% (inactive) | -0.431 (inactive) | -0.000115 (inactive) | – | inactive | -4.37% (inactive) | 0.00486 (inactive)
O=C1NCCN2CCCC12 (configuration not stated) | 549 | -10.8% (inactive) | -50.9% (inactive) | 158% | -1.06 | -1.18 | 1.73 | -0.608% (inactive) | -0.497 (inactive) | -0.000122 (inactive) | 0.00514 (inactive) | inactive | 13.6% (inactive) | –
COc1cccc(CN2CCN(C(=O)COc3ccc4ccccc4c3)CC2)c1 | 430 | -6% (inactive) | -195% (inactive) | 210% | -0.132 | -0.0858 | -0.507 | 11% (inactive) | -0.354 (inactive) | -4.1e-06 (inactive) | 0.00527 (inactive) | inactive | 16.5% (inactive) | –
CCCCCCn1c(O)c(C(C)=NC)c(=O)[nH]c1=O | 556 | -6.2% (inactive) | -77.6% (inactive) | 162% | 0.993 | -1.06 | 1.3 | -0.608% (inactive) | -0.503 (inactive) | -6.1e-05 (inactive) | 0.00581 (inactive) | inactive | -6.02% (inactive) | –
COCCOC(=O)C1=C(N)Oc2c(c(=O)oc3ccccc23)[C@@]12C(=O)Nc1ccccc12 | 600 | -9.7% (inactive) | -14.5% (inactive) | 105% | 0.613 | 0.851 | -1.5 | -2.29% (inactive) | -0.499 (inactive) | 2.1e-05 (inactive) | 0.00465 (inactive) | inactive | -16.3% (inactive) | –
O=c1[nH]c(O)c(C=NC2CCN(Cc3ccccc3)CC2)c(=O)[nH]1 | 422 | 0.5% (inactive) | -125% (inactive) | 167% | 0.26 | -1.34 | -0.141 | 4.25% (inactive) | -0.409 (inactive) | -7.4e-05 (inactive) | 0.00643 (inactive) | inactive | -1.61% (inactive) | –
CCCCOCCCn1c(N)c(C(=O)OC(C)COC)c2nc3ccccc3nc21 (configuration not stated) | 572 | -16.3% (inactive) | -75.8% (inactive) | 146% | 0.315 | -0.916 | -1.54 | 11.9% (inactive) | -0.0435 (inactive) | -1e-05 (inactive) | 0.00527 (inactive) | inactive | 21% (inactive) | –
CCCCc1nc2ccccc2c(=O)n1-c1ccccc1O | 619 | -3.2% (inactive) | -6.5% (inactive) | 178% | -0.399 | 0.344 | 1.46 | -4.78% (inactive) | -0.36 (inactive) | 5.8e-06 (inactive) | 0.00524 (inactive) | inactive | 2.52% (inactive) | –
CCCCCCn1c(O)c(C=Nc2c(C)n(C)n(-c3ccccc3)c2=O)c(=O)[nH]c1=O | 335 | -9.2% (inactive) | -82.5% (inactive) | 152% | -0.0314 | 0.533 | 1.54 | -7.01% (inactive) | -0.359 (inactive) | -0.000298 (inactive) | 0.00815 (inactive) | inactive | 5.18% (inactive) | –
O=c1[nH]c(=O)n(-c2cccc(Cl)c2)c(O)c1C=NCCN1CCCCC1 | 506 | 1.5% (inactive) | -67.4% (inactive) | 143% | -0.817 | 1.06 | 1.7 | 15% (inactive) | -0.435 (inactive) | -5.4e-05 (inactive) | 0.00582 (inactive) | inactive | -0.905% (inactive) | –
